According to ChEMBL document CHEMBL1125611, “Synthesis and biological evaluation of a series of 1,1-dichloro-2,2,3-triarylcyclopropanes as pure antiestrogens” (1991):

Legend:
[1] = species: Mus musculus; assay: Ability to antagonize uterine weight gain in immature mice, at a dose of 30 ug; Activity is expressed as anti-uterotrophic % reduction; type: functional; set-up: scale not given: the % may be the effect or the level left
Summary of the method: (§1)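 Immature (17-19 days, 8-10 g) female Swiss-Webster mice, groups of six. Daily sc injections in the nape for 3 consecutive days. Estradiol in sesame oil (0.1 µg/mL, 0.1 mL; total 0.03 µg) plus 0.05 mL test compound in isopropyl myristate, given at separate sites. Vehicle and estradiol-only controls. Uteri cleaned, blotted and weighed 24 h after the last dose. % reduction of the estradiol-induced weight gain.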

[2] = species: Mus musculus; assay: Ability to antagonize uterine weight gain in immature mice, at a dose of 150 ug; Activity is expressed as anti-uterotrophic % reduction; type: functional; set-up: scale not given: the % may be the effect or the level left; summary of the method: as §1
[3] = species: Mus musculus; assay: Ability to antagonize uterine weight gain in immature mice, at a dose of 750 ug; Activity is expressed as anti-uterotrophic % reduction; type: functional; set-up: scale not given: the % may be the effect or the level left; summary of the method: as §1
[4] = biological target: T1, Estrogen receptor (Mus musculus) (UniProt O08537+P19785); assay: Antagonism of estradiol induced uterine weight gain in immature mice at 4 ug; Activity is expressed as anti-uterotrophic % reduction; type: functional; set-up: scale not given: the % may be the effect or the level left; summary of the method: as §1
T1 sequence (O08537 whole entry, looked up): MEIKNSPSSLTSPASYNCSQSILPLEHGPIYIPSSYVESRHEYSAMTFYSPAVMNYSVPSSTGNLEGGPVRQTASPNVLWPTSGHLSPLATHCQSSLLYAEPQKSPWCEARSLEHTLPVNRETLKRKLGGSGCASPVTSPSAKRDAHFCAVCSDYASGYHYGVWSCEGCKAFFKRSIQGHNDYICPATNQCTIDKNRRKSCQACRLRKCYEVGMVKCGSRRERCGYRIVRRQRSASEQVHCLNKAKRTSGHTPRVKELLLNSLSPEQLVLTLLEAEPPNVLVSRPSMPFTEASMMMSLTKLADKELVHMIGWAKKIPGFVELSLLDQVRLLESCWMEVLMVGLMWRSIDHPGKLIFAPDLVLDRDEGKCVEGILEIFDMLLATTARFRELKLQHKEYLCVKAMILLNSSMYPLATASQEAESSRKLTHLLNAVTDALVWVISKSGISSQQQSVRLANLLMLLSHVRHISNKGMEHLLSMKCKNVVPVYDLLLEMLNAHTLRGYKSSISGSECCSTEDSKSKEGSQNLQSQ
T1 sequence (P19785 whole entry, looked up): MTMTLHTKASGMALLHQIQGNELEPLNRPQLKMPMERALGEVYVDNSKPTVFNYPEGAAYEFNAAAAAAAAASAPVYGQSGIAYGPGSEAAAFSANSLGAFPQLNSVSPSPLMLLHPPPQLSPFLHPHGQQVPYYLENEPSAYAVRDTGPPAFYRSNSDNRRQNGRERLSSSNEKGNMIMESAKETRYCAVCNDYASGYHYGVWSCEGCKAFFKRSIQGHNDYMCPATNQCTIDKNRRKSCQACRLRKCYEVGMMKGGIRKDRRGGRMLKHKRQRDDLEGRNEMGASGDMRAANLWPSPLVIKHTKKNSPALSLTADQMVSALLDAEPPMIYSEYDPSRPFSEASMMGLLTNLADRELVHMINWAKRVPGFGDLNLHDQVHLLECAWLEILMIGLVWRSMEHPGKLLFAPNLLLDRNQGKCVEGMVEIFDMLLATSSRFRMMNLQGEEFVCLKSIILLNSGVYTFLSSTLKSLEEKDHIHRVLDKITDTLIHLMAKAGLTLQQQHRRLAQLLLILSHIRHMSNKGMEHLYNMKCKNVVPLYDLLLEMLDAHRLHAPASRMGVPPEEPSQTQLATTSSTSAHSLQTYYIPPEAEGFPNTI

[5] = biological target: T1, Estrogen receptor (Mus musculus); assay: Antagonism of estradiol induced uterine weight gain in immature mice at 10 ug; Activity is expressed as anti-uterotrophic % reduction; type: functional; set-up: scale not given: the % may be the effect or the level left; summary of the method: as §1
[6] = biological target: Estrogen receptor (Homo sapiens) (UniProt Q92731+P03372); assay: Antiproliferative activity against estrogen receptor positive MCF-7 human breast cancer cell line at 10e-9 M; type: functional, cell-based; conditions: MCF7
Summary of the method: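 MCF-7 cells in phenol-red-free RPMI 1640 with 5% calf serum, 2 mM L-glutamine and antibiotics, 37 °C, 5% CO2. Plated at 7.5 × 10⁴ cells/well, then allowed to attach for 2 days. Compound in 11:9 PEG 400–EtOH (final vehicle 0.1%) added on alternate days. Viable cells counted on day 4 by trypan blue exclusion, triplicate. % inhibition versus vehicle control.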

[7] = biological target: T1, Estrogen receptor (Mus musculus); assay: Antagonism of estradiol induced uterine weight gain in immature mice at 30 ug.; type: functional; set-up: scale not given: the % may be the effect or the level left; summary of the method: as §1
[8] = biological target: T1, Estrogen receptor (Mus musculus); assay: Antagonism of estradiol induced uterine weight gain in immature mice at 150 ug.(p<0.01); type: functional; set-up: scale not given: the % may be the effect or the level left; summary of the method: as §1
[9] = biological target: T1, Estrogen receptor (Mus musculus); assay: Antagonism of estradiol induced uterine weight gain in immature mice at 750 ug; Activity is expressed as anti-uterotrophic % reduction; type: functional; set-up: scale not given: the % may be the effect or the level left; summary of the method: as §1
[10] = biological target: T1, Estrogen receptor (Mus musculus); assay: Antagonism of estradiol induced uterine weight gain in immature mice at 200 ug; Activity is expressed as anti-uterotrophic % reduction; type: functional; set-up: scale not given: the % may be the effect or the level left; summary of the method: as §1
[11] = biological target: T1, Estrogen receptor (Mus musculus); assay: Antagonism of estradiol induced uterine weight gain in immature mice at 800 ug; Activity is expressed as anti-uterotrophic % reduction; type: functional; set-up: scale not given: the % may be the effect or the level left; summary of the method: as §1
[12] = biological target: T1, Estrogen receptor (Mus musculus); assay: Antagonism of estradiol induced uterine weight gain in immature mice at 400 ug; Activity is expressed as anti-uterotrophic % reduction; type: functional; set-up: scale not given: the % may be the effect or the level left; summary of the method: as §1
[13] = biological target: Estrogen receptor (Rattus norvegicus) (UniProt P06211+Q62986); assay: Relative binding affinity for estrogen receptor in rat uterine cytosol by displacement of [3H]-estradiol; conditions: Uterus
Summary of the method: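 Uterine cytosol from immature Sprague-Dawley rats (17-19 days) primed with estradiol (0.53 µg sc daily ×3). Competitive displacement of [3H]estradiol, with free ligand removed by dextran-coated charcoal. Parallel incubations with 4 × 10⁻⁶ diethylstilbestrol define nonspecific binding, which is subtracted. RBA relative to estradiol = 100%, by Bliss method, duplicates.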

Structure (SMILES) | Activity [1] [%] | Activity [2] [%] | Activity [3] [%] | also measured
COc1ccc(C2(c3ccc(OCCN(C)C)cc3)C(c3ccccc3)C2(Cl)Cl)cc1 (configuration not stated) | 33 | 42 | 53 | Activity [4]: -10%; Activity [5]: 6%
COc1ccc(C2=C(Cl)C(c3ccc(OC)cc3)c3cc(OC)ccc32)cc1 (configuration not stated) | 27 | -6 | 28 | –
COc1ccc(C2(c3ccccc3)C(c3ccccc3)C2(Cl)Cl)cc1 (configuration not stated) | 22 | 49 | 33 | inhibition [6]: 6.1%
COc1ccc(C2C(Cl)(Cl)C2(c2ccc(OC)cc2)c2ccc(OCc3ccccc3)cc2)cc1 (configuration not stated) | – | 49 | 2 | Activity [7]: 15%; Activity [5]: 2%
CC/C(=C(\c1ccccc1)c1ccc(OCCN(C)C)cc1)c1ccccc1 [TAMOXIFEN] | 4 | 0 | -12 | –
COc1ccc(C2(c3ccc(OCc4ccccc4)cc3)C(c3ccccc3)C2(Cl)Cl)cc1 (configuration not stated) | 37 | – | 22 | inhibition [6]: 31.3%; Activity [8]: 47%
COc1ccc(C2C(Cl)(Cl)C2(c2ccc(O)cc2)c2ccc(OC)cc2)cc1 (configuration not stated) | 19 | 10 | 26 | –
COc1ccc(C2C(Cl)=C(c3ccc(O)cc3)c3ccc(OC)cc32)cc1 (configuration not stated) | 3 | 14 | 12 | –
COc1ccc(C2(c3ccc(O)cc3)C(c3ccccc3)C2(Cl)Cl)cc1 (stereo in doubt; 6c) | 28 | 18 | 22 | –
CCN(CC)CCOc1ccc(C(O)(Cc2ccc(OC)cc2)c2ccccc2)cc1 (configuration not stated) | 1 | 30 | – | Activity [9]: 82%
ClC1(Cl)C(c2ccccc2)C1c1ccccc1 (configuration not stated) | – | – | – | Activity [10]: 28%; Activity [11]: 58%; Activity [12]: 42%
ClC1(Cl)C(c2ccccc2)C1(c1ccccc1)c1ccccc1 (configuration not stated) | 11 | 3 | 13 | RBA [13]: 0.1%
COc1ccc(C2C(Cl)=C(c3ccc(OCc4ccccc4)cc3)c3ccc(OC)cc32)cc1 (configuration not stated) | 14 | 4 | 0 | –
COc1ccc(C2(c3ccc(O)cc3)C(c3ccccc3)C2(Cl)Cl)cc1 (stereo in doubt; 6b) | 15 | -7 | 41 | –
Oc1ccc(C2(c3ccccc3)C(c3ccccc3)C2(Cl)Cl)cc1 (configuration not stated) | 23 | 12 | 25 | –
CN(C)CCOc1ccc(C2(c3ccccc3)C(c3ccccc3)C2(Cl)Cl)cc1 (configuration not stated) | 37 | 30 | 18 | inhibition [6]: 12.4%; Activity [4]: -6%; Activity [5]: 10%
